Measurements reported in PubChem BioAssay AID2727 (Broad Institute, 2010).
This is one part of the list. Activity calls are given as the source filed them.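 Rule for the calls: active = inhibition above about 80% in every replicate, not just on average (limit read from the data); inconclusive = at least half of replicates past the limit, but not all; inactive = fewer than half of replicates past the limit.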

Test: luminescence inhibition in constitutive-on V. harveyi, confirmation, counter-screen for LuxS inhibitor project, strain BB721, luminescence readout (AID 2727)
Conditions: Vibrio harveyi BB721 luminescence, 9 h; at 7.5 µM; hits give high values
How it was run: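 Evaluation: Luminescence decrease marking disrupted downstream quorum sensing signalling | Assay system: V. harveyi BB721 bacterial culture | Amount: Bacterial culture diluted to starting OD600 of 0.0005 | Timing: 9 h exposure at 30 °C | Medium: AB (autoinducer bioassay) growth medium | Doses: 45 nL per well from 10 mM compound stock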

| Compound | inhibition |
| --- | --- |
| Cc1ccccc1C(=O)Nc1ccc(N2CCCCCC2)cc1 | 91.4% (active) |
| CCOc1ccc(/C=N/NC(N)=S)cc1 | 92.7% (active) |
| Cc1cc(C(=O)OCC(=O)Nc2ccc(F)c(F)c2)c(C)o1 | 97.5% (active) |
| O=C1COc2ccc(S(=O)(=O)Nc3ccc(OC(F)(F)F)cc3)cc2N1 | 96.7% (active) |
| Cc1ccc(NS(=O)(=O)c2ccc3c(c2)NC(=O)CO3)cc1 | 92% (active) |
| Cc1cccc(CSc2ccc(-c3cccs3)nn2)c1 | 94.7% (active) |
| O=C(c1cc(-c2cccc(O)c2)on1)N1CCc2ccccc2C1 | 93.6% (active) |
| COC(=O)c1ccc(SCc2ccccc2)nc1 | 96.4% (active) |
| Cc1cc(CN(C)C(=O)c2cc(COc3ccc(C)c(C)c3)on2)n[nH]1 | 96% (active) |
| CCOC(=O)c1nn(-c2cccc(C)c2)cc1C(=O)c1ccccc1 | 87.7% (active) |
| CC(=O)c1cccc(OCc2cc(C(=O)NC(C)Cc3cccnc3)no2)c1 (stereo not drawn) | 92.4% (active) |
| O=S(=O)(Nc1cccc(Oc2ccc(Cl)cc2)n1)c1ccc(F)cc1 | 99.6% (active) |
| Cc1ccccc1NC(=O)CCOc1ccccc1 | 90.7% (active) |
| CC(C)(C)c1ccc(OC2=CS(=O)(=O)c3ccccc32)cc1 | 92.5% (active) |
| O=C(/C=C/c1ccc2c(c1)OCCO2)c1ccc(O)cc1 | 93.3% (active) |
| COC(=O)C1CCN(C(=O)c2ccc3oc(Cc4ccc(Cl)cc4)nc3c2)CC1 | 95.6% (active) |
| Cc1ccc(NC(=O)C2CC2c2ccccc2)cc1 (stereo not drawn) | 94.8% (active) |

| Compound | inhibition |
| --- | --- |
| COc1cccc(NC(=O)NCc2ccc(F)cc2)c1 | 94.6% (active) |
| S=C(NCc1ccc(Cl)cc1)NC1CCCCC1 | 94.1% (active) |
| CN(Cc1cnccn1)C(=O)c1cc(COc2cccc(C(F)(F)F)c2)on1 | 96% (active) |
| O=C(CCC(=O)c1cccs1)Nc1nc2ccccc2s1 | 97.5% (active) |
| O=C(Nc1ccc(F)c(Cl)c1)C1CCN(S(=O)(=O)c2cccnc2)CC1 | 97.7% (active) |
| O=C(COC(=O)C1CCCCC1)Nc1ccc([N+](=O)[O-])cc1 | 93.7% (active) |
| Cc1nn(CC(=O)Nc2ccc(F)cc2)c(=O)c2ccccc12 | 98.5% (active) |
| CC(CNc1ccc([N+](=O)[O-])cc1)NC(=O)c1ccccc1Br (stereo not drawn) | -4.57% (inactive) |
| Cc1ccc(Cc2nc(-c3cccc(C)c3)no2)cc1 | 92.5% (active) |
| O=C(/C=C/c1ccc2c(c1)OCO2)NCc1ccc(F)cc1 | 94% (active) |
| O=C(Cn1cnc2ccccc2c1=O)Nc1cccc(S(=O)(=O)N2CCCCC2)c1 | 85.6% (active) |
| Cc1ccsc1C(=O)OCC(=O)c1cc2ccccc2o1 | 95.1% (active) |
| O=C(COc1ncnc2ccccc12)NC(=O)NCc1ccccc1 | 95.7% (active) |
| N/C(=N\OC(=O)CCc1ccccc1)c1cccnc1 | 91.1% (active) |
| COc1ccc(/C(N)=N/OC(=O)Cc2ccccc2)cc1 | 93.6% (active) |
| Cc1ccc(Oc2cnn(-c3ccccc3)c(=O)c2Br)cc1 | 99.2% (active) |
